The source made the active and inactive calls. How the calls were made is not given here.

A short description of data set [1]: Selectivity index, ratio of CC50 for human MT4 cells to EC50 for HIV1 3B. The format is toxicity, cell-based. The following applies: read-out: Ratio CC50/EC50. An outline of the steps:
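Ratio of CC50 in mock-infected MT-4 cells to EC50 for protection from HIV-1 cytopathogenicity, both read by MTT method.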

Data set [2] in a line: Cytotoxicity against mock-infected human MT4 cells by MTT assay. The class given is cell-based. An outline of the steps:
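Mock-infected MT-4 cells, tested in parallel with the antiviral assay; viability read by MTT method; CC50 is the concentration lowering viability by 50%; mean of three separate experiments, triplicate variation under 10%.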
Background: Tetrazolium dyes change colour on reduction, which living cells bring about.

Data set [3] has as its system Human immunodeficiency virus 1. Description: Antiviral activity against HIV1 3B Y181C/K103N double mutant in human MT4 cells assessed as protection against viral induced cytopathogenicity by MTT assay. The class given is functional, organism-based. An outline of the steps:
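MT-4 cells infected with HIV-1 carrying the NNRTI-resistance mutation were assayed for protection from virus-induced cytopathogenicity, read out as cell viability by MTT. EC50 is the compound concentration giving 50% protection. Values are means of three separate experiments, with variation among triplicate samples under 10%. Efavirenz served as the reference.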
On the technique in general: Protection from cytopathic effect is a common read-out in antiviral testing.

Data set [4] relates to Human immunodeficiency virus 1. Description: Antiviral activity against wild type HIV1 3B in human MT4 cells assessed as protection against viral induced cytopathogenicity by MTT assay. The following applies: Human immunodeficiency virus 1, 3B. The format is functional, organism-based. In outline: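 MT-4 cells infected with HIV-1; 50% protection from virus-induced cytopathogenicity read by MTT method; EC50 in micromolar; mean of three separate experiments, triplicate samples varying under 10%.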

One may read the CC50 as the concentration giving 50% cytotoxicity. Read a low CC50 as harm at low concentration. By EC50 is commonly meant the concentration giving half of the maximal effect. As to `O=C(O)c1ccccc1C(=O)NCCOC(=S)Nc1cc(F)cc(F)c1`, the selectivity ratio in data set [1] is above 1.6. The compound further showed a cytotoxic concentration (CC50) in data set [2] above 100 µM. For the same compound, the result in data set [3] was inactive. The EC50 in data set [4] was found to be 62 µM.
For `O=C1c2ccccc2C(=O)N1CCOC(=S)Nc1c(F)cc(F)cc1F`, in that order: above 50, above 100 µM, “inactive” and 2 µM.
In the case of `O=C1c2ccccc2C(=O)N1CCOC(=S)Nc1ccc(F)cc1F`, the selectivity ratio in data set [1] was above 200. Moreover, in data set [2], the CC50 is above 100 µM. Further, the result in data set [3] was inactive. The EC50 in data set [4] is 0.5 µM.
The matching figures for `COc1ccc(NC(=S)OCCN2C(=O)c3ccccc3C2=O)cc1OC`: above 28.6, above 100 µM, “inactive” and 3.5 µM.
On to `Cc1ccc(NC(=S)OCCN2C(=O)c3ccc(C)cc3C2=O)cc1`, for which, in data set [1], the selectivity ratio worked out at 3450. Moreover, the CC50 in data set [2] was found to be 69 µM. In data set [3], the outcome was inactive. Further, the EC50 in data set [4] stood at 0.02 µM.
The matching figures for `CCCCNC(=S)OCCN1C(=O)c2ccccc2C1=O`: above 13.9, above 100 µM, “inactive” and 7.2 µM.
For `O=C1c2ccccc2C(=O)N1CCOC(=S)Nc1cc(F)ccc1F`, in that order: above 12.5, above 100 µM, “inactive” and 8 µM.
Consider `O=C1c2ccccc2C(=O)N1CCOC(=S)Nc1ccc(Cl)c(Cl)c1Cl`, for which the selectivity ratio in data set [1] is above 9.1. Further, in data set [2], the CC50 was above 100 µM. For the same compound, the result in data set [3] was inactive. The concentration giving a half-maximal response (EC50) in data set [4] came to 11 µM.
For `O=C(O)c1ccccc1C(=O)NCCOC(=S)Nc1c(F)cccc1F`, in that order: above 2.2, above 100 µM, “inactive” and 45 µM.
Take `O=C1c2ccccc2C(=O)N1CCOC(=S)Nc1c(F)c(F)cc(F)c1F`: the selectivity ratio in data set [1] is above 10. In addition, the CC50 in data set [2] is above 100 µM. Further, in data set [3], the outcome was inactive. Besides, the EC50 in data set [4] was determined as 10 µM.
For `O=C1c2ccccc2C(=O)N1CCOC(=S)Nc1cc(F)cc(F)c1`, in that order: above 11.1, above 100 µM, “inactive” and 9 µM.
The matching figures for `O=C1c2ccccc2C(=O)N1CCOC(=S)Nc1ccc(Cl)c(Cl)c1`: above 500, above 100 µM, “inactive” and 0.2 µM.
For the compound `O=C1c2ccccc2C(=O)N1CCOC(=S)NCCc1ccccc1`, the selectivity ratio in data set [1] was above 10.9. In data set [2], this compound returned a CC50 above 100 µM. In data set [3], the outcome was inactive. Besides, in data set [4], the EC50 is 9.2 µM.
For `O=C1c2ccccc2C(=O)N1CCOC(=S)NCC1CCCCC1`, in that order: above 91, above 100 µM, “inactive” and 1.1 µM.
For `O=C(O)c1ccccc1C(=O)NCCOC(=S)Nc1ccc(F)cc1F`, in that order: above 26.3, above 100 µM, “inactive” and 3.8 µM.
For `C[C@@H](COC(=S)Nc1ccc(Cl)cc1)NC(=O)c1ccccc1C(=O)O`, in that order: above 43.5, above 100 µM, “inactive” and 2.3 µM.
As to `Cc1ccc(NC(=S)OCCN2C(=O)c3ccc(C(C)(C)C)cc3C2=O)cc1`, the selectivity ratio in data set [1] stood at 28. In addition, in data set [2], the CC50 was 42 µM. In addition, in data set [3], the outcome was inactive. In data set [4], the EC50 was 1.5 µM.
